This is an account of results in ChEMBL document CHEMBL4392849, “Design, synthesis, evaluation and molecular modeling study of 4-N-phenylaminoquinolines for Alzheimer disease treatment” (Bioorg Med Chem Lett, 2019).

One assay has as its target Acetylcholinesterase (Electrophorus electricus, UniProt O42275). Nature of the assay: Inhibition of electric eel AChE using acetylthiocholine iodide as substrate preincubated for 15 mins followed by substrate addition by Ellman's method.
Another assay deals with Cholinesterase (Equus caballus, UniProt P81908). Nature of the assay: Inhibition of equine serum BChE using butyrylthiocholine iodide as substrate preincubated for 15 mins followed by substrate addition by Ellman's method. It is filed as single protein. The method, boiled down:
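Ellman method run at pH 8.0 in 0.1 M sodium phosphate buffer. Compounds come from 10 mM DMSO stocks diluted in buffer. Enzyme solution is 0.05 U/ml and DTNB stock is 10 mM. These are held 15 min at 25°C, then 7.5 mM butyrylthiocholine iodide stock is added. Percent inhibition comes from hydrolysis rate with versus without inhibitor.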

Chain of Acetylcholinesterase (O42275 whole entry): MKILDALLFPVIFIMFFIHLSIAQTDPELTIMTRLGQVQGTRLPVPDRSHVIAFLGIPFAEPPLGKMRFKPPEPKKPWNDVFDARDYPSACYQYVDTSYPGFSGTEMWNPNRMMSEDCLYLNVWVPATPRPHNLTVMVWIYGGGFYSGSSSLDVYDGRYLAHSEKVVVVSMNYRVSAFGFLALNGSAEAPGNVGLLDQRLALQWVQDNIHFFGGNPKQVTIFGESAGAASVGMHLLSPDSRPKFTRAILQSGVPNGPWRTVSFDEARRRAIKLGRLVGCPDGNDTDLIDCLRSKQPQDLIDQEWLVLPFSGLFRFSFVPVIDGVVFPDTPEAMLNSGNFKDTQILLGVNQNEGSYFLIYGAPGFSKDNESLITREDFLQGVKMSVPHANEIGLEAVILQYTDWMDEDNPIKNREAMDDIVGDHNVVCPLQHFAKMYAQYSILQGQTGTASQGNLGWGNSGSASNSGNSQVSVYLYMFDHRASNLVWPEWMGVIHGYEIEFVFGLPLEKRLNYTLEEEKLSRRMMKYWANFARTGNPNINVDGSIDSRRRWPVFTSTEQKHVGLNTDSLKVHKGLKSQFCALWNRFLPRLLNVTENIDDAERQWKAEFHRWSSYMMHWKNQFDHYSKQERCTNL
Chain of Cholinesterase (P81908 whole entry): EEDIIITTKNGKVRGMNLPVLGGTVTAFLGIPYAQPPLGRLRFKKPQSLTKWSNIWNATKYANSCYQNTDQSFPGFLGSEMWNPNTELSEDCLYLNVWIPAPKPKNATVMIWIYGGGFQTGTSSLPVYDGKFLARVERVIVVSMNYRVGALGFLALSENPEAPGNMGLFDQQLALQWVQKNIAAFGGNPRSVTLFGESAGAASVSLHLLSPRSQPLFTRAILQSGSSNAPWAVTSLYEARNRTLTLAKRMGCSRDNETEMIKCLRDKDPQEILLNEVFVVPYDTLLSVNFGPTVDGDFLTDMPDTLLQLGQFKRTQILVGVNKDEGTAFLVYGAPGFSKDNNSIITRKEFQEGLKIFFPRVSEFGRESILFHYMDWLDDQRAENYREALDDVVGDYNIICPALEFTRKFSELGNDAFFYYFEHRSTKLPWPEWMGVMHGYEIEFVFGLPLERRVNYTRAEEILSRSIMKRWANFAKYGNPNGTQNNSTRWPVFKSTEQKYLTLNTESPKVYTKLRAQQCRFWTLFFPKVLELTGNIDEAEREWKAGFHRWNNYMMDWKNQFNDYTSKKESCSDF

For the molecule `COc1cc2c(Nc3ccc(O)cc3)c([N+](=O)[O-])cnc2cc1OCCCN(C)Cc1ccccc1`, the results for the concentration for half-maximal inhibition (IC50) against Acetylcholinesterase and against Cholinesterase were 0.74 µM and 17.4 µM, respectively.

For `COc1cc2c(Nc3ccccc3)c([N+](=O)[O-])cnc2cc1OCCCN(C)Cc1ccccc1`, the results for the IC50 on Acetylcholinesterase and on Cholinesterase were 0.65 µM and 10.1 µM, respectively.

As for `COc1cc2c(Nc3cccc(C)c3)c([N+](=O)[O-])cnc2cc1OCCCN(C)Cc1ccccc1`, the values for the IC50 against Acetylcholinesterase and against Cholinesterase were 1.86 µM and 2.78 µM, respectively.

As for `COc1ccc(Nc2c([N+](=O)[O-])cnc3cc(OCCCN(C)Cc4ccccc4)c(OC)cc23)cc1`, the values for the IC50 on Acetylcholinesterase and against Cholinesterase were 10.9 µM and 50.4 µM, respectively.

With `COc1ccccc1Nc1c([N+](=O)[O-])cnc2cc(OCCCN(C)Cc3ccccc3)c(OC)cc12`, the 50% inhibitory concentration (IC50) against Acetylcholinesterase was 7.9 µM; against Cholinesterase, 8.67 µM.

Regarding `COc1cc2c(Nc3ccc(Cl)cc3)c([N+](=O)[O-])cnc2cc1OCCC[n+]1ccccc1`, the values for the IC50 against Acetylcholinesterase and at Cholinesterase were 0.92 µM and 14.2 µM, respectively.

Consider `COc1cc2c(Nc3ccccc3C)c([N+](=O)[O-])cnc2cc1OCCCN(C)Cc1ccccc1`, for which the half-inhibitory concentration (IC50) against Acetylcholinesterase came to 10.1 µM; against Cholinesterase, 29.7 µM.

For the molecule `COc1cc2c(Nc3cccc(O)c3)c([N+](=O)[O-])cnc2cc1OCCCN(C)Cc1ccccc1`, the IC50 against Acetylcholinesterase is 0.71 µM; against Cholinesterase, 10.8 µM.

For `COc1cc2c(Nc3ccc(C)cc3)c([N+](=O)[O-])cnc2cc1OCCCN(C)Cc1ccccc1`, the IC50 at Acetylcholinesterase was determined as 11.8 µM; on Cholinesterase, 73.6 µM.

`COc1cc2c(Nc3ccc(Cl)cc3)c([N+](=O)[O-])cnc2cc1OCCCN(C)Cc1ccccc1`: the IC50 worked out at 1.88 µM at Acetylcholinesterase and 17.4 µM on Cholinesterase.

As for `COc1cc2c(Nc3cccc(C(F)(F)F)c3)c([N+](=O)[O-])cnc2cc1OCCCN(C)Cc1ccccc1`, the IC50 against Acetylcholinesterase came to 7.78 µM; at Cholinesterase, 55.4 µM.

For `COc1cc2c(Nc3cccc(Cl)c3)c([N+](=O)[O-])cnc2cc1OCCCN(C)Cc1ccccc1`, the half-maximal inhibitory concentration (IC50) came to 0.83 µM against Acetylcholinesterase and 15.2 µM against Cholinesterase.

Turning to `COc1cccc(Nc2c([N+](=O)[O-])cnc3cc(OCCCN(C)Cc4ccccc4)c(OC)cc23)c1`, the IC50 was 1.72 µM against Acetylcholinesterase and 9.19 µM at Cholinesterase.

Take `COc1cc2c(Nc3ccccc3Cl)c([N+](=O)[O-])cnc2cc1OCCCN(C)Cc1ccccc1`: the figures for the IC50 on Acetylcholinesterase and on Cholinesterase were 0.86 µM and 2.65 µM, respectively.

Take `COc1cc2c(Nc3ccc(Cl)cc3Cl)c([N+](=O)[O-])cnc2cc1OCCCN(C)Cc1ccccc1`: the figures for the IC50 on Acetylcholinesterase and against Cholinesterase were 1.85 µM and 58.7 µM, respectively.
